According to ChEMBL document CHEMBL2417474, “Synthesis, antiproliferative and anti-inflammatory activities of some novel 6-aryl-2-(p-(methanesulfonyl)phenyl)-4,5-dihydropyridazi-3(2H)-ones” (Eur J Med Chem, 2013):

How the values were obtained:
Rattus norvegicus [1] = test: Antiinflammatory activity in Wistar rat assessed as inhibition of carrageenan-induced paw edema at 0.05 mmol/kg, po administered 30 mins prior challenge measured after 5 hrs; assay type: functional
In short: (§1)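 Wistar rats of either sex, 150–175 g, fasted 16 h, 6 per group. Dosed orally at 0.05 mmol/kg, suspended in 1% CMC in water (10 ml/kg). 30 min later, 0.1 ml of 1% carrageenan in saline injected subplantar into the left hind paw. Paw volume read by plethysmometer at 0, 3 and 5 h. % inhibition = (1 − Vt/Vc) × 100 against the vehicle group.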

Rattus norvegicus [2] = test: Antiinflammatory activity in Wistar rat assessed as inhibition of carrageenan-induced paw edema at 0.05 mmol/kg, po administered 30 mins prior challenge measured after 3 hrs; assay type: functional; in short: as §1
UO-31 = test: Growth inhibition of human UO31 cells assessed as cell growth at 10 uM after 48 hrs by sulforhodamine B assay; assay type: functional; details: UO-31, 48 h, read-out: Activity
In short: (§2)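 Single-dose NCI screen. Tumor lines were cultured in medium with 5% fetal calf serum and 2 mM L-glutamine, preincubated 24 h, then given compound in DMSO. After 48 h continuous exposure, cell growth was estimated by sulforhodamine B protein assay.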

Rattus norvegicus [3] = test: Ulcerogenic activity in Wistar albino rat at 0.15 mmol/kg, po measured after 6 hrs; assay type: toxicity, organism-based; details: in vivo
In short: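 Acute gastric ulcer test in Wistar rats (160–220 g) fasted 24 h, randomized into groups of six. Compound (0.15 mmol/kg) suspended in 1% w/v CMC in distilled water (10 ml/kg vehicle) was given orally, with vehicle and etoricoxib groups alongside. Animals were sacrificed under deep ether anesthesia 6 h after dosing.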

K562 = test: Growth inhibition of human K562 cells assessed as cell growth at 10 uM after 48 hrs by sulforhodamine B assay; assay type: functional; details: K562, 48 h, read-out: Activity
T47D = test: Growth inhibition of human T47D cells assessed as cell growth at 10 uM after 48 hrs by sulforhodamine B assay; assay type: functional; details: read-out: Activity; in short: as §2
SK-MEL-5 = test: Growth inhibition of human SK-MEL-5 cells assessed as cell growth at 10 uM after 48 hrs by sulforhodamine B assay; assay type: functional; details: SK-MEL-5, 48 h, read-out: Activity
MDA-MB-468 = test: Growth inhibition of human MDA-MB-468 cells assessed as cell growth at 10 uM after 48 hrs by sulforhodamine B assay; assay type: functional; details: MDA-MB-468, 48 h, read-out: Activity
CAKI-1 = test: Growth inhibition of human CAKI-1 cells assessed as cell growth at 10 uM after 48 hrs by sulforhodamine B assay; assay type: functional; details: CAKI-1, 48 h, read-out: Activity
SF-295 = test: Growth inhibition of human SF295 cells assessed as cell growth at 10 uM after 48 hrs by sulforhodamine B assay; assay type: functional; details: SF-295, 48 h, read-out: Activity
[4] = Growth inhibition of human EKVX cells assessed as cell growth at 10 uM after 48 hrs by sulforhodamine B assay; assay type: functional; details: read-out: Activity
MDA-MB-435 = test: Growth inhibition of human MDA-MB-435 cells assessed as cell growth at 10 uM after 48 hrs by sulforhodamine B assay; assay type: functional; details: MDA-MB-435, 48 h, read-out: Activity
SR = test: Growth inhibition of human SR cells assessed as cell growth at 10 uM after 48 hrs by sulforhodamine B assay; assay type: functional; details: read-out: Activity; in short: as §2
MOLT-4 = test: Growth inhibition of human MOLT4 cells assessed as cell growth at 10 uM after 48 hrs by sulforhodamine B assay; assay type: functional; details: MOLT-4, 48 h, read-out: Activity
[5] = Growth inhibition of human Hs 578T cells assessed as cell growth at 10 uM after 48 hrs by sulforhodamine B assay; assay type: functional; details: read-out: Activity
RPMI-8226 = test: Growth inhibition of human RPMI8226 cells assessed as cell growth at 10 uM after 48 hrs by sulforhodamine B assay; assay type: functional; details: RPMI-8226, 48 h, read-out: Activity
HL-60(TB) = test: Growth inhibition of human HL-60(TB) cells assessed as cell growth at 10 uM after 48 hrs by sulforhodamine B assay; assay type: functional; details: HL-60, 48 h, read-out: Activity
OVCAR-3 = test: Growth inhibition of human OVCAR3 cells assessed as cell growth at 10 uM after 48 hrs by sulforhodamine B assay; assay type: functional; details: OVCAR-3, 48 h, read-out: Activity
NCI-H522 = test: Growth inhibition of human NCI-H522 cells assessed as cell growth at 10 uM after 48 hrs by sulforhodamine B assay; assay type: functional; details: NCI-H522, 48 h, read-out: Activity
NCI-H23 = test: Growth inhibition of human NCI-H23 cells assessed as cell growth at 10 uM after 48 hrs by sulforhodamine B assay; assay type: functional; details: NCI-H23, 48 h, read-out: Activity
[6] = Growth inhibition of human NCI-ADR-RES cells assessed as cell growth at 10 uM after 48 hrs by sulforhodamine B assay; assay type: functional; details: read-out: Activity

Row | SMILES | inhibition in vivo at 50 µmol/kg (Rattus norvegicus [1]) | inhibition in vivo at 50 µmol/kg (Rattus norvegicus [2]) | further results
1 | CS(=O)(=O)c1ccc(N2N=C(c3ccc(Cl)c(Cl)c3)CCC2=O)cc1 | 34.2% | 26.6% | 
2 | Cc1ccc(O)c(C2=NN(c3ccc(S(C)(=O)=O)cc3)C(=O)CC2)c1 | 86.8% | 66.6% | growth at 10 µM (UO-31): 70%; Activity (Rattus norvegicus [3]): Non-toxic
3 | CS(=O)(=O)c1ccc(N2N=C(c3ccc(Oc4ccccc4)cc3)CCC2=O)cc1 | 65.7% | 50% | growth at 10 µM (K562): 39.7%; growth at 10 µM (T47D): 44.4%; growth at 10 µM (SK-MEL-5): 35.1%; growth at 10 µM (UO-31): 48.8%; growth at 10 µM (MDA-MB-468): 41.6%; growth at 10 µM (CAKI-1): 49.8%; growth at 10 µM (SF-295): 28.8%; growth at 10 µM [4]: 20.1%
4 | Cc1cc(C2=NN(c3ccc(S(C)(=O)=O)cc3)C(=O)CC2)ccc1O | 60.5% | 26.6% | 
5 | Cc1ccc(-c2ncc(Cl)cc2-c2ccc(S(C)(=O)=O)cc2)cn1 [ETORICOXIB] | 86.8% | 83.3% | 
6 | COc1ccc(C2=NN(c3ccc(S(C)(=O)=O)cc3)C(=O)CC2)cc1 | 68.4% | 46.7% | growth at 10 µM (MDA-MB-435): 7.92%; growth at 10 µM (SR): 64%; growth at 10 µM (UO-31): 62.1%
7 | CS(=O)(=O)c1ccc(N2N=C(c3ccc(F)cc3)CCC2=O)cc1 | 73.6% | 60% | growth at 10 µM (K562): 41.8%; growth at 10 µM (MOLT-4): 44.7%
8 | COc1ccc(C2=NN(c3ccc(S(C)(=O)=O)cc3)C(=O)CC2)cc1OC | 82.4% | 66.6% | Activity (Rattus norvegicus [3]): Non-toxic
9 | CS(=O)(=O)c1ccc(N2N=C(c3ccc(Br)cc3)CCC2=O)cc1 | 31.5% | 10% | 
10 | CC(C)(C)c1ccc(C2=NN(c3ccc(S(C)(=O)=O)cc3)C(=O)CC2)cc1 | 68.4% | 50% | growth at 10 µM [5]: 70.7%; growth at 10 µM (RPMI-8226): 69.6%
11 | CS(=O)(=O)c1ccc(N2N=C(c3ccc(O)c(Cl)c3)CCC2=O)cc1 | 55.2% | 43.3% | growth at 10 µM (HL-60(TB)): 66.7%
12 | CS(=O)(=O)c1ccc(N2N=C(c3ccc(-c4ccccc4)cc3)CCC2=O)cc1 | 21% | 6.6% | growth at 10 µM [5]: 64.6%; growth at 10 µM (OVCAR-3): 42.1%; growth at 10 µM [4]: 29.6%
13 | CS(=O)(=O)c1ccc(N2N=C(c3ccc(Cl)cc3)CCC2=O)cc1 | 36.8% | 26.6% | growth at 10 µM (NCI-H522): 25.4%; growth at 10 µM (NCI-H23): 65.3%; growth at 10 µM [6]: 58.3%
14 | CS(=O)(=O)c1ccc(N2N=C(c3ccccc3)CCC2=O)cc1 | 47.3% | 26.6% | 
